ChEMBL document CHEMBL1806397, “6-Aryl-3-pyrrolidinylpyridines as mGlu5 receptor negative allosteric modulators” (Bioorg Med Chem Lett, 2011)

Assays:
Liver microsomes = test: Intrinsic clearance in human liver microsomes at 1 uM after 0.25 to 60 mins by LC-MS/MS analysis; assay type: ADME, Microsome
Outline: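 Compound at 1 µM incubated at 37 °C with pooled human liver microsomes (0.5 mg/mL) in 0.1 M potassium phosphate pH 7.4 with an NADPH-regenerating system. Aliquots taken at 0.25, 5, 15, 30 and 60 min and quenched in acetonitrile. CLint calculated from T1/2, scaled by liver and microsomal protein factors.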

[1] = Dissociation constant, pKa of the compound; assay type: physicochemical
[2] = Ratio of drug level in brain to plasma in Sprague-Dawley rat at 10 mg/kg, po after 1 hr; assay type: ADME, organism-based; parameters: dose 10 mg/kg, route oral; settings: read-out: BPR
[3] = Drug level in Sprague-Dawley rat cerebrospinal fluid at 10 mg/kg, po after 1 hr; assay type: ADME, organism-based; parameters: dose 10 mg/kg, route oral; settings: read-out: Drug uptake
Plasma = test: Free drug level in Sprague-Dawley rat plasma at 10 mg/kg, po after 1 hr; assay type: ADME, organism-based; parameters: dose 10 mg/kg, route oral; settings: in vivo
[4] = Distribution coefficient, log D of the compound at pH 7.4; assay type: physicochemical; settings: octanol/water
[5] = Drug level in Sprague-Dawley rat brain at 10 mg/kg, po after 1 hr; assay type: ADME, organism-based; parameters: dose 10 mg/kg, route oral; settings: read-out: Drug uptake
[6] = Drug level in Sprague-Dawley rat plasma at 10 mg/kg, po after 1 hr; assay type: ADME, organism-based; parameters: dose 10 mg/kg, route oral
[7] = Apparent permeability of the compound at pH 7.4 by PAMPA method; assay type: ADME
Outline: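 Passive membrane permeability estimated by PAMPA; apparent permeability (P_APP) reported in cm/s.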

With `Cc1cc(-c2cccc(Cl)c2)ncc1C1CC(F)CN1C(=O)c1cnccn1` (stereo unspecified) as the molecule, how does the CL (Liver microsomes) read?
Its CL is 2.6 L/min.

Which CL (Liver microsomes) does the source give for `O=C(c1cccs1)N1CCCC1c1ccc(-c2cccc(Cl)c2)nc1` (stereo unspecified) here?
The CL was 3 L/min.

And the pKa [1]?
The pKa was 3.6.

Which CL (Liver microsomes) does the source give for `O=C(c1nccs1)N1CCCC1c1ccc(-c2cccc(Cl)c2)nc1` (stereo unspecified) here?
The CL was 3.8 L/min.

Which CL (Liver microsomes) does the source give for `O=C(c1cncs1)N1CCCC1c1ccc(-c2cccc(Cl)c2)nc1` (stereo unspecified) here?
Its CL is 1.6 L/min.

And the pKa [1]?
The pKa was 3.6.

Which pKa [1] does the source give for `Cc1cc(C(=O)N2CCCC2c2ccc(-c3cccc(Cl)c3)nc2)no1` (stereo unspecified) here?
Its pKa is 3.5.

Which CL (Liver microsomes) does the source give for `O=C(c1cnccn1)N1CCCC1c1ccc(-c2cccc(Cl)c2)nc1` (stereo unspecified) here?
Its CL is 3.3 L/min.

And the pKa [1]?
The pKa was 3.4.

Which CL (Liver microsomes) does the source give for `Cc1cc(-c2cccc(Cl)c2)ncc1C1CCCN1C(=O)c1cncs1` (stereo unspecified) here?
Its CL is 35 L/min.

What about the pKa [1] of the same molecule?
Its pKa is 4.2.

Which results are given for `Cc1cc(C(=O)N2CCCC2c2cnc(-c3cccc(Cl)c3)cc2C)no1` (stereo unspecified)?
CL (Liver microsomes): 38 L/min; pKa [1]: 4.2

Which results are given for `Cc1cc(-c2cccc(Cl)c2)ncc1C1CCCN1C(=O)c1cnccn1` (stereo unspecified)?
CL (Liver microsomes): 3.3 L/min; pKa [1]: 4.1

For `Cc1cc(-c2cccc(Cl)c2)ncc1C1CCCN1C(=O)c1ccncn1` (stereo unspecified), which CL (Liver microsomes) is on record?
The CL was 5.3 L/min.

With `Cc1cc(-c2cccc(Cl)c2)ncc1C1CCCN1C(=O)C1CCC1` (stereo unspecified) as the molecule, how does the CL (Liver microsomes) read?
The CL was 5.3 L/min.

What does the source list for `COc1cc(-c2cccc(Cl)c2)ncc1C1CCCN1C(=O)c1cncs1` (stereo unspecified)?
CL (Liver microsomes): 1.7 L/min; pKa [1]: 5

For `O=C(C1CCC1)N1CCCC1c1cnc(-c2cccc(Cl)c2)cc1O` (stereo unspecified), which pKa [1] is on record?
The pKa was 2.8.

Which CL (Liver microsomes) does the source give for `Cc1cc(-c2cccc(Cl)c2)ncc1C1CC(O)CN1C(=O)c1nccs1` (stereo unspecified) here?
Its CL is 0.9 L/min.

With `Cc1cc(-c2cccc(Cl)c2)ncc1C1CC(O)CN1C(=O)c1cnccn1` (stereo unspecified) as the molecule, how does the CL (Liver microsomes) read?
The CL was 1.6 L/min.

For `Cc1cc(-c2cccc(Cl)c2)ncc1C1CC(F)CN1C(=O)c1cncs1` (stereo unspecified), which CL (Liver microsomes) is on record?
The CL was 7.1 L/min.

With `Cc1cc(-c2cccc(Cl)c2)ncc1[C@H]1CCCN1C(=O)c1nccs1` as the molecule, how does the Kp at 1 h [2] read?
Its Kp at 1 h is 0.8.

What about the concentration at 1 h [3] of the same molecule?
Its concentration at 1 h is 3 nM.

And the “Cp(f)” value (Plasma)?
Its value is 1 nM.

What about the logD [4] of the same molecule?
The logD was 4.3.

What about the concentration at 1 h [5] of the same molecule?
Its concentration at 1 h is 133 nM.

What about the concentration at 1 h [6] of the same molecule?
Its concentration at 1 h is 162 nM.

What about the Papp [7] of the same molecule?
Its Papp is 15 ×10⁻⁶ cm/s.

Which CL (Liver microsomes) does the source give for `Cc1cc(-c2cccc(Cl)c2)ncc1C1CCCN1C(=O)c1nccs1` (racemic) here?
The CL was 5.2 L/min.
